This assay relates to WISH cells. Description: MTT cytotoxicity assay, WISH normal cells. It counts as cell-based. The note with it: read-out: IC50 ± SD, WISH (Normal cells). The method in brief:
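Cells obtained from the Egyptian National Cancer Institute and grown in RPMI-1640/DMEM with L-glutamine. Seeded at 5 × 10^4 cells/well in triplicate and treated at 0.1, 1, 10 and 100 μg/mL. Viability read by MTT on the second day with absorbance on a microplate reader. IC50 derived against control-group viability, recorded in triplicate, mean ± SD.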
(Tetrazolium assays rely on reduction of a dye to a coloured formazan, in cell work by metabolically active cells.)

The IC50 is the concentration that inhibits the measured activity by half. Regarding `COc1cccc2c1C(=O)c1c(O)c3c(c(O)c1C2=O)C[C@@](O)(C(=O)CO)C[C@@H]3O[C@H]1C[C@H](N)[C@H](O)[C@H](C)O1` [Doxorubicin], the half-inhibitory concentration (IC50) came out at 56.5 ± 2.7 µM.

The values above are taken from paper PMC10448641 (ACS Omega, 2023).
